We go through 34 compounds from ChEMBL document CHEMBL3286102, “Benzofuran derivatives as anticancer inhibitors of mTOR signaling” (Eur J Med Chem, 2014).

Calls of active or inactive are those of the source. The rule behind the calls is not given here.

As usually defined, the IC50 is the midpoint of a concentration-inhibition curve. Low values mean higher potency, high ones lower potency.

The subject of assay [1] is HOP-62. Kind of assay: Cytotoxicity against human HOP62 cells after 72 hrs by MTT assay. Type of assay: functional, cell-based. The gist of the method: (§1)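 Monolayer culture in RPMI with 10% fetal calf serum, 2 mM glutamine, penicillin/streptomycin, 37 °C, humidified 5% CO2, checked for Mycoplasma. Cells seeded at 2 × 10³/well; after drug exposure, 0.4 mg/ml MTT for 4 h at 37 °C. Formazan dissolved in DMSO, absorbance read at 560 nm. Untreated cells served as positive control, drug medium without cells as negative control.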
For orientation: Formazan colour is commonly taken as a measure of viable cells.

For assay [2], the target named is T1, mTORC1 (Homo sapiens) (UniProt P42345+Q8N122+Q9BVC4). The experiment in a line: Inhibition of mTORC1 in human COLO205 cells assessed as reduction of 4-EBP1 phosphorylation at 0.1 to 8 uM after 24 hrs by Western blotting. Type of assay: cell-based. The following applies: COLO 205. The gist of the method: (§2)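 Membranes were blocked in 5% milk/0.05% Tween 20-PBS and probed overnight with primary antibody against p-S6, p-4EBP1 or p-Akt (S473). Detection used HRP secondary antibody and enhanced chemiluminescence.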

Assay [3] relates to COLO 205. The experiment in a line: Cytotoxicity against human COLO205 cells after 72 hrs by MTT assay. Type of assay: functional, cell-based. The gist of the method: as §1
For assay [4], the target named is T1, mTORC1 (Homo sapiens). The experiment in a line: Inhibition of mTORC1 in human SK-HEP1 cells assessed as reduction of S6 phosphorylation at 0.1 to 8 uM after 24 hrs by Western blotting. Type of assay: cell-based. The gist of the method: as §2
(In general: In western blotting, separated proteins are transferred to a membrane and probed.)

Assay [5] deals with SQ20B. The experiment in a line: Cytotoxicity against human SQ20B cells after 72 hrs by MTT assay. Type of assay: functional, cell-based. The method in brief: as §1
For assay [6], the target named is T1, mTORC1 (Homo sapiens). Kind of assay: Inhibition of mTORC1 in human COLO205 cells assessed as reduction of S6 phosphorylation at 0.1 to 8 uM after 24 hrs by Western blotting. Type of assay: cell-based. The following applies: COLO 205. The gist of the method: as §2
In assay [7] the target is T1, mTORC1 (Homo sapiens). Kind of assay: Inhibition of mTORC1 in human SK-HEP1 cells assessed as reduction of 4-EBP1 phosphorylation at 0.1 to 8 uM after 24 hrs by Western blotting. Type of assay: cell-based. The method in brief: as §2
Assay [8] addresses T1, mTORC1 (Homo sapiens). The experiment in a line: Inhibition of mTORC1 in human SK-HEP1 cells assessed as AKT phosphorylation at Ser473 at 0.1 to 8 uM after 24 hrs by Western blotting. Type of assay: cell-based. The gist of the method:
as §2

The target in assay [9] is T1, mTORC1 (Homo sapiens). Kind of assay: Inhibition of mTORC1 in human COLO205 cells assessed as AKT phosphorylation at Ser473 at 0.1 to 8 uM after 24 hrs by Western blotting. Type of assay: cell-based. The following applies: COLO 205. The gist of the method:
as §2

T1 sequence (Q8N122 whole entry, looked up, other chains not shown): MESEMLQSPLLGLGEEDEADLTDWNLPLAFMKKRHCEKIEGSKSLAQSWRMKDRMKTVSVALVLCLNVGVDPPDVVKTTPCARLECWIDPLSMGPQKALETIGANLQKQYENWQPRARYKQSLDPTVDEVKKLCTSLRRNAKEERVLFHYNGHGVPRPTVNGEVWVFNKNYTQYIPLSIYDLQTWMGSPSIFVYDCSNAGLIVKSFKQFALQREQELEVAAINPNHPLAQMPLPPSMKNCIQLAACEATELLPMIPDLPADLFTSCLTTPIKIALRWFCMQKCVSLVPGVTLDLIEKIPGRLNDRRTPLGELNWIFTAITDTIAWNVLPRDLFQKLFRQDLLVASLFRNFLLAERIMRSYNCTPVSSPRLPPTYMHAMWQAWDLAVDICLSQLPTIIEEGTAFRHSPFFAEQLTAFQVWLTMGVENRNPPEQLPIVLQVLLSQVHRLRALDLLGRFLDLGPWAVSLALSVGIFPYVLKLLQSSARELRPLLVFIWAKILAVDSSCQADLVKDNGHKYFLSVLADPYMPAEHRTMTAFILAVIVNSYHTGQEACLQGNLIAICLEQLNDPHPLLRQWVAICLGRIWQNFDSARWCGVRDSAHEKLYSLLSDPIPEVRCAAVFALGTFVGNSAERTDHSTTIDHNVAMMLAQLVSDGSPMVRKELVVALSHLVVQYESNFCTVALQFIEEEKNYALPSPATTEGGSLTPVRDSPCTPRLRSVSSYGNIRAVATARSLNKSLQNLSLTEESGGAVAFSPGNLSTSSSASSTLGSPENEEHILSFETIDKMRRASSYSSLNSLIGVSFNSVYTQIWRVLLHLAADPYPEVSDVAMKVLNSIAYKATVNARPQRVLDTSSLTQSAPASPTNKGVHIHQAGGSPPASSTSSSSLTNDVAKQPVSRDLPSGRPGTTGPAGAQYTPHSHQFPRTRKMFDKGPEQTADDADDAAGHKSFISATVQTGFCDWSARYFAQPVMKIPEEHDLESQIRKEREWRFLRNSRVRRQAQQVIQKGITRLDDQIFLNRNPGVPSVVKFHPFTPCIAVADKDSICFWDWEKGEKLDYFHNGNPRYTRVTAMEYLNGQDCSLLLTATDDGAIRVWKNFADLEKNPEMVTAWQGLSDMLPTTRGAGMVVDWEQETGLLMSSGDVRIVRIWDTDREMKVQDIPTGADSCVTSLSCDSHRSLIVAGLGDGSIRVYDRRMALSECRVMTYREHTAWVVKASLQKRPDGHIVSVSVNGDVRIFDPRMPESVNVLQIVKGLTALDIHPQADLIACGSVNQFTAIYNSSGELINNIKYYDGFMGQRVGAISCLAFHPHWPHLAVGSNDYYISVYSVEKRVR
T1 sequence (Q9BVC4 whole entry, looked up, other chains not shown): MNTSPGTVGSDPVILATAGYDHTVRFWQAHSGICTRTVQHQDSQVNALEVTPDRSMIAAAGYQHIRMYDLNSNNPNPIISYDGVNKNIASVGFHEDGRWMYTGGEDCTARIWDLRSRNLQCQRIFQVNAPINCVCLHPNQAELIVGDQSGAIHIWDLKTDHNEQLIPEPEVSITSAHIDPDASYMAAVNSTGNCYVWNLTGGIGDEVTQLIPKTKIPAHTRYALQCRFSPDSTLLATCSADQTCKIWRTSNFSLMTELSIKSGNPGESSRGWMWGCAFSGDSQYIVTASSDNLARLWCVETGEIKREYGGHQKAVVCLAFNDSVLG

For the compound `COc1ccc2oc(-c3ccccc3OCc3ccccc3)cc2c1CN1CCC(N(C)C)CC1`, the outcome in assay [1] and in assay [3] was Active. Further, the inhibition entry in assay [2], in assay [4], in assay [6] and in assay [7] was “Active” in each case. Moreover, the IC50 in assay [5] was 460 nM. Consider `Oc1ccc2occ(-c3ccccc3)c2c1CN1CCC(N2CCCCC2)CC1`, for which, in assay [5], the IC50 was found to be 11000 nM. Consider `CO[C@H]1C[C@@H]2CC[C@@H](C)[C@@](O)(O2)C(=O)C(=O)N2CCCC[C@H]2C(=O)O[C@H]([C@H](C)C[C@@H]2CC[C@@H](OCCO)[C@H](OC)C2)CC(=O)[C@H](C)/C=C(\C)[C@@H](O)[C@@H](OC)C(=O)[C@H](C)C[C@H](C)/C=C/C=C/C=C/1C` [EVEROLIMUS], for which the inhibition result in [8] and in [9] was “inactive” each time. In addition, the outcome in assay [1] was inactive. Moreover, the inhibition entry in assay [2], in [4], in assay [6] and in assay [7] was “Active” each time. For the same compound, the outcome in [3] was Active. This compound also came in with an IC50 in assay [5] of 7300 nM.

Compound `Oc1ccc2oc(-c3ccc(Cl)c(Cl)c3)cc2c1CN1CCC(N2CCCCC2)CC1` registered an IC50 in [5] of 2300 nM.

In assay [5], `CN(C)Cc1c(O)ccc2oc(-c3ccccc3)cc12` gave a 50% inhibitory concentration (IC50) of 32000 nM. Turning to `Oc1ccc2oc(-c3ccccc3OCc3ccccc3)cc2c1CN1CCC(N2CCCCC2)CC1`, the outcome in [1] and in [3] was Active. In assay [5], the 50% inhibitory concentration (IC50) came out at 380 nM. In assay [5], `Oc1ccc2oc(-c3ccccc3)nc2c1CN1CCC(N2CCCCC2)CC1` gave an IC50 of 6500 nM. The compound `COc1ccccc1-c1cc2c(CN3CCC(N4CCCCC4)CC3)c(O)ccc2o1` displayed an IC50 in [5] of 1300 nM. Turning to `Cc1c(-c2ccccc2)oc2ccc(O)c(CN3CCC(N4CCCCC4)CC3)c12`, half-maximal inhibition in [5] (IC50) required 1200 nM. Consider `Oc1ccc2oc(-c3ccccc3)cc2c1CN1CCC(N2CCCCC2)CC1`, for which the result in assay [1] and in assay [3] was Active. The same compound returned an IC50 in assay [5] of 1400 nM. As to `CO[C@H]1C[C@@H]2CC[C@@H](C)[C@@](O)(O2)C(=O)C(=O)N2CCCC[C@H]2C(=O)O[C@H]([C@H](C)C[C@@H]2CC[C@@H](O)[C@H](OC)C2)CC(=O)[C@H](C)/C=C(\C)[C@@H](O)[C@@H](OC)C(=O)[C@H](C)C[C@H](C)/C=C/C=C/C=C/1C`, the inhibition result in [2], in assay [4], in assay [6] and in assay [7] was “Active” in each case. The compound `CCOC(=O)c1c(-c2ccccc2)oc2ccc(O)c(CN3CCC(N4CCCCC4)CC3)c12` yielded an IC50 in assay [5] of 1500 nM. Regarding `COc1ccc(-c2cc3c(CN4CCC(N5CCCCC5)CC4)c(O)ccc3o2)c(OC)c1`, in assay [5], the IC50 was found to be 1100 nM. For the compound `Oc1ccc2oc(-c3ccccc3Cl)cc2c1CN1CCC(N2CCCCC2)CC1`, half-maximal inhibition in [5] (IC50) required 2600 nM.

`Oc1ccc2cc(-c3ccccc3)oc2c1CN1CCC(N2CCCCC2)CC1` returned an IC50 in [5] of 11000 nM. With `Oc1ccc2oc(-c3ccco3)cc2c1CN1CCC(N2CCCCC2)CC1`, the IC50 in [5] stood at 4000 nM. Take `COc1ccc(-c2cc3c(CN4CCC(N5CCCCC5)CC4)c(O)ccc3o2)cc1`: in assay [5], the midpoint of inhibition, the IC50, lay at 850 nM. `OCc1c(-c2ccccc2)oc2ccc(O)c(CN3CCC(N4CCCCC4)CC3)c12`: the 50% inhibitory concentration (IC50) in [5] is 3400 nM. Compound `c1ccc(-c2cc3c(CN4CCC(N5CCCCC5)CC4)nccc3o2)cc1` registered an IC50 in assay [5] of 18000 nM. For the compound `COc1cccc(-c2cc3c(CN4CCC(N5CCCCC5)CC4)c(O)ccc3o2)c1`, in assay [5], the IC50 is 2000 nM.

Turning to `Oc1ccc2oc(-c3cccs3)cc2c1CN1CCC(N2CCCCC2)CC1`, in assay [5], the IC50 was 2700 nM. Take `Oc1ccc2c(ccn2Cc2ccccc2)c1CN1CCC(N2CCCCC2)CC1`: the IC50 in [5] is 17000 nM. Consider `O=S(=O)(Nc1ccc2oc(-c3ccccc3)cc2c1CN1CCC(N2CCCCC2)CC1)C(F)(F)F`, for which, in [5], 2100 nM corresponded to half-maximal inhibition (IC50).

The compound `Cn1c(-c2ccccc2)cc2c(CN3CCC(N4CCCCC4)CC3)c(O)ccc21` had an IC50 in assay [5] of 19000 nM. `Oc1ccc2[nH]c(-c3ccccc3)nc2c1CN1CCC(N2CCCCC2)CC1` gave an IC50 in assay [5] of 21000 nM. As to `Oc1ccc2oc(-c3cccc4ccccc34)cc2c1CN1CCC(N2CCCCC2)CC1`, in assay [5], the midpoint of inhibition, the IC50, lay at 860 nM. For the compound `O=S(=O)(Oc1ccc2oc(-c3ccccc3)cc2c1CN1CCC(N2CCCCC2)CC1)C(F)(F)F`, inhibition in [5] was half-maximal at 2800 nM (IC50). As for `Oc1ccc2oc(-c3ccc4ccccc4c3)cc2c1CN1CCC(N2CCCCC2)CC1`, 2800 nM corresponded to half-maximal inhibition in [5] (IC50). The same measure, in the same setting: to `Oc1ccc2oc(-c3ccc(Cl)cc3)cc2c1CN1CCC(N2CCCCC2)CC1` belongs 860 nM. Regarding `COc1cccc2cc(-c3nc([C@H]4CC[C@H](C(=O)O)CC4)n4ncnc(N)c34)[nH]c12`, the outcome in assay [1] and in assay [3] was Active. The compound `Oc1ccc2oc(-c3cccc(Cl)c3)cc2c1CN1CCC(N2CCCCC2)CC1` had an IC50 in [5] of 920 nM.

As to `COc1ccc(-c2cc3c(CN4CCC(N(C)C)CC4)c(O)ccc3o2)cc1`, inhibition in [5] was half-maximal at 1200 nM (IC50). With `COc1ccc2oc(-c3ccccc3)cc2c1CN1CCC(N2CCCCC2)CC1`, the IC50 in assay [5] was determined as 2500 nM.

Take `c1ccc(-c2cc3c(CN4CCC(N5CCCCC5)CC4)cccc3o2)cc1`: in assay [5], the IC50 was determined as 7500 nM.
